From ChEMBL document CHEMBL1629649, “Multiple regulatory pathways associated with high-level ciprofloxacin and multidrug resistance in Salmonella enterica serovar enteritidis: involvement of RamA and other global regulators” (2009)
≈ marks a conversion by molar mass, not a printed value.

Legend:
Assay type in all cases: functional, Salmonella enterica subsp. enterica serovar Enteritidis
[1] = system: Salmonella enteritidis; experiment: Antimicrobial activity against Salmonella enterica serovar enteritidis isolate 5408 harboring gyrA gene by Etest
[2] = system: Salmonella enteritidis; experiment: Antimicrobial activity against ciprofloxacin-resistant Salmonella enterica serovar enteritidis isolate 5408-cip harboring gyrA gene, gyrB E466D, parE V461G mutant gene by Etest
Outline: (§1)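 Wild-type alleles of the target genes were carried on plasmids and introduced into the ciprofloxacin-selected mutants by electrotransformation. Transformants were selected on LB agar with 50 µg/ml kanamycin at 37°C overnight. Quinolone MICs of the transformants were read by Etest strips alongside those of the parent and mutant strains.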

[3] = system: Salmonella enteritidis; experiment: Antimicrobial activity against Salmonella enterica serovar enteritidis isolate 54 harboring gyrA D87Y mutant gene by Etest
[4] = system: Salmonella enteritidis; experiment: Antimicrobial activity against acrB::aph-deficient Salmonella enterica serovar enteritidis isolate 4931 harboring gyrA D87Y mutant gene by Etest
Outline: (§2)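 Deletions (acrB, marA, soxS or ramA) were moved from SL1344 mutants into the isolates by P22 phage transduction. Transductants were selected on LB agar with 50 µg/ml kanamycin, and insertion of the kanamycin resistance gene was confirmed by PCR. MICs were then determined by Etest.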

[5] = system: Salmonella enteritidis; experiment: Antimicrobial activity against ciprofloxacin-resistant Salmonella enterica serovar enteritidis isolate 5408-cip harboring parE gene gyrA D87Y, gyrB E466D mutant gene by Etest; outline: as §1
[6] = system: Salmonella enteritidis; experiment: Antimicrobial activity against ramA::aph-deficient ciprofloxacin-resistant Salmonella enterica serovar enteritidis isolate 5408-cip harboring gyrA D87Y, gyrB E466D, parE V461G mutant gene by Etest; outline: as §2
[7] = system: Salmonella enteritidis; experiment: Antimicrobial activity against ciprofloxacin-resistant Salmonella enterica serovar enteritidis isolate 5408-cip harboring gyrB gene gyrA D87Y, parE V461G mutant gene by Etest; outline: as §1
[8] = system: Salmonella enteritidis; experiment: Antimicrobial activity against soxS::aph-deficient ciprofloxacin-resistant Salmonella enterica serovar enteritidis isolate 104-cip harboring gyrA D87Y,S83F mutant gene by Etest; outline: as §2
[9] = system: Salmonella enteritidis; experiment: Antimicrobial activity against marA::aph-deficient ciprofloxacin-resistant Salmonella enterica serovar enteritidis isolate 104-cip harboring gyrA D87Y,S83F mutant gene by Etest; outline: as §2
[10] = system: Salmonella enteritidis; experiment: Antimicrobial activity against ciprofloxacin-resistant Salmonella enterica serovar enteritidis isolate 5408-cip harboring gyrA D87Y, gyrB E466D, parE V461G mutant gene by Etest
[11] = system: Salmonella enteritidis; experiment: Antimicrobial activity against acrB::aph-deficient Salmonella enterica serovar enteritidis isolate 104 harboring gyrA D87Y mutant gene by Etest; outline: as §2
[12] = system: Salmonella enteritidis; experiment: Antimicrobial activity against acrB::aph-deficient Salmonella enterica serovar enteritidis isolate 51 harboring gyrA D87Y mutant gene by Etest; outline: as §2
[13] = system: Salmonella enteritidis; experiment: Antimicrobial activity against Salmonella enterica serovar enteritidis isolate 104 harboring gyrA gene by Etest
[14] = system: Salmonella enteritidis; experiment: Antimicrobial activity against Salmonella enterica serovar enteritidis isolate 5408 harboring gyrA D87Y mutant gene by Etest
[15] = system: Salmonella enteritidis; experiment: Antimicrobial activity against Salmonella enterica serovar enteritidis isolate NCTC 13349 by Etest
[16] = system: Salmonella enteritidis; experiment: Antimicrobial activity against acrB::aph-deficient ciprofloxacin-resistant Salmonella enterica serovar enteritidis isolate 104-cip harboring gyrA D87Y,S83F mutant gene by Etest; outline: as §2
[17] = system: Salmonella enteritidis; experiment: Antimicrobial activity against acrB::aph-deficient ciprofloxacin-resistant Salmonella enterica serovar enteritidis isolate 5408-cip harboring gyrA D87Y, gyrB E466D, parE V461G mutant gene by Etest; outline: as §2
[18] = system: Salmonella enteritidis; experiment: Antimicrobial activity against acrB::aph-deficient Salmonella enterica serovar enteritidis isolate CUH60 harboring gyrA D87Y mutant gene by Etest; outline: as §2
[19] = system: Salmonella enteritidis; experiment: Antimicrobial activity against Salmonella enterica serovar enteritidis isolate 104-cip harboring gyrA D87Y,S83F mutant gene by Etest
[20] = system: Salmonella enteritidis; experiment: Antimicrobial activity against Salmonella enterica serovar enteritidis isolate CUH60 harboring gyrA D87Y mutant gene by Etest
[21] = system: Salmonella enteritidis; experiment: Antimicrobial activity against Salmonella enterica serovar enteritidis isolate 104 harboring gyrA D87Y mutant gene by Etest
[22] = system: Salmonella enteritidis; experiment: Antimicrobial activity against Salmonella enterica serovar enteritidis isolate 51 harboring gyrA D87Y mutant gene by Etest
[23] = system: Salmonella enteritidis; experiment: Antimicrobial activity against Salmonella enterica serovar enteritidis isolate 4931 harboring gyrA D87Y mutant gene by Etest
[24] = system: Salmonella enteritidis; experiment: Antimicrobial activity against Salmonella enterica serovar enteritidis isolate CUH52 by Etest
[25] = system: Salmonella enteritidis; experiment: Antimicrobial activity against Salmonella enterica serovar enteritidis isolate 58 harboring gyrA D87Y mutant gene by Etest
[26] = system: Salmonella enteritidis; experiment: Antimicrobial activity against Salmonella enterica serovar enteritidis isolate CUH48 by Etest
[27] = system: Salmonella enteritidis; experiment: Antimicrobial activity against acrB::aph-deficient Salmonella enterica serovar enteritidis isolate 5408 harboring gyrA D87Y mutant gene by Etest; outline: as §2
[28] = system: Salmonella enteritidis; experiment: Antimicrobial activity against ciprofloxacin-resistant Salmonella enterica serovar enteritidis isolate 104-cip harboring gyrA gene by Etest; outline: as §1

`CCn1cc(C(=O)O)c(=O)c2ccc(C)nc21` [NALIDIXIC ACID] was tested, and the MIC [1] was 4 µg/mL (≈ 17.2 µM), the MIC [2] was > 256 µg/mL and the MIC [3] was > 256 µg/mL. For the same compound, the MIC [4] was 32 µg/mL (≈ 138 µM), the MIC [5] was > 256 µg/mL and the MIC [6] was > 256 µg/mL. For the same compound, the MIC [7] was > 256 µg/mL, the MIC [8] was > 256 µg/mL and the MIC [9] was > 256 µg/mL. The MIC [10] was > 256 µg/mL, the MIC [11] was 32 µg/mL (≈ 138 µM) and the MIC [12] was 32 µg/mL (≈ 138 µM). The MIC [13] was 4 µg/mL (≈ 17.2 µM), the MIC [14] was > 256 µg/mL and the MIC [15] was 8 µg/mL (≈ 34.4 µM). For the same compound, the MIC [16] was > 256 µg/mL, the MIC [17] was > 256 µg/mL and the MIC [18] was 24 µg/mL (≈ 103 µM). The MIC [19] was > 256 µg/mL, the MIC [20] was > 256 µg/mL and the MIC [21] was > 256 µg/mL. For the same compound, the MIC [22] was > 256 µg/mL, the MIC [23] was > 256 µg/mL and the MIC [24] was 3 µg/mL (≈ 12.9 µM). The MIC [25] was > 256 µg/mL, the MIC [26] was 6 µg/mL (≈ 25.8 µM) and the MIC [27] was 32 µg/mL (≈ 138 µM). For the same compound, the MIC [28] was 8 µg/mL (≈ 34.4 µM).
